Measured values of several laboratories.
Sample: plasma

SMILES | test system | setting | AUC(0-t)
C#Cc1cccc(Nc2ncnc3cc(OCCOC)c(OCCOC)cc23)c1 | human | oral, 100 mg, patients | 21.9 µM·h
CCCCC1=NC2(CCCC2)C(=O)N1Cc1ccc(-c2ccccc2S(=O)(=O)Nc2noc(C)c2C)c(COCC)c1 | human | oral, 800 mg, single dose, fed, healthy volunteers, tablet | 169 µg·h/mL
CC(C)(O)c1ccccc1-c1ccc2[nH]c(/C=C/c3ccc(C(F)(F)F)cc3)nc2c1 | male human | oral, 30 mg, single dose, fasted, healthy volunteers | 5.16 µg·h/mL
COc1cc(N2CCC(N3CCN(C)CC3)CC2)ccc1Nc1ncnc(Nc2ccccc2S(=O)(=O)C(C)C)n1 | human | oral, 50 mg, multiple doses, patients | 4.64 µg·h/mL
CCO[C@H]1CCN(Cc2c(OC)cc(C)c3[nH]ccc23)[C@H](c2ccc(C(=O)O)cc2)C1 | human | oral, 50 mg, multiple doses, twice daily, patients | 8.57 µg·h/mL
O=C(/C=C/c1cccc(S(=O)(=O)Nc2ccccc2)c1)NO | human | intravenous, 2000 mg/m², patients | 85.2 µg·h/mL
CO[C@H]1CC[C@H](N2C(=O)CNc3ncc(-c4ccc(C(C)(C)O)nc4)nc32)CC1 | human | oral, 45 mg, multiple doses, patients | 2.08 µg·h/mL
CNCC[C@H](Oc1cccc2ccccc12)c1cccs1 | female human | oral, 30 mg, multiple doses, once daily | 0.135 µg·h/mL
C[C@@]1(c2cc(NC(=O)c3ccc(C#N)cn3)ccc2F)C=CSC(N)=N1 | human | oral, 150 mg, single dose | 14.3 µg·h/mL
COCCOc1cnc2ccn([C@H](C)c3nnc4c(F)cc(-c5cnn(C)c5)cn34)c(=O)c2c1 | human | oral, 150 mg, multiple doses, once daily, patients | 31.9 µg·h/mL
CC[C@H](C)C(=O)O[C@H]1C[C@H](O)C=C2C=C[C@H](C)[C@H](CC[C@@H](O)C[C@@H](O)CC(=O)O)[C@H]21 | human | oral, 20 mg | 0.0467 µg·h/mL
C[C@@H](Oc1ccc(S(C)(=O)=O)cc1C(=O)N1C[C@@H]2C[C@]2(c2cc(C(F)(F)F)on2)C1)C(F)(F)F | human | oral, 25 mg, fasted, tablet | 8.7 µM·h
Cc1nc(NC(=O)N2CCC[C@H]2C(N)=O)sc1-c1ccnc(C(C)(C)C(F)(F)F)c1 | human | oral, 180 mg, patients | 15.5 µg·h/mL
CCNCCCNC/C=C\CNCCCNCC | human | intravenous, 200 mg, patients, infusion | 1.33 µg·h/mL
COc1ccc([C@@H]2CN(C(=O)[C@@H](O)CO)C[C@@]2(C)[C@@H](C)O)cc1OC1CN(c2ccc(C)cn2)C1 | human | oral, 1.5 mg, single dose, healthy volunteers | 0.467 µg·h/mL
Nc1cc(C(F)(F)F)c(-c2cc(N3CCOCC3)nc(N3CCOCC3)n2)cn1 | human | oral, 25 mg/day, patients | 2.06 µg·h/mL
CC(C)n1cc(C#N)c2cc(-n3cc(C(=O)O)cn3)ccc21 | human | oral, 200 mg, single dose, fasted, healthy volunteers | 43.9 µg·h/mL
OC[C@H]1O[C@@H](c2ccc(Cl)c(Cc3ccc(O[C@H]4CCOC4)cc3)c2)[C@H](O)[C@@H](O)[C@@H]1O | human | oral, 100 mg, single dose | 20 µM·h
COc1cc2c(cc1OC)CN(CCc1ccc(NC(=O)c3cc(OC)c(OC)cc3NC(=O)c3cnc4ccccc4c3)cc1)CC2 | human | intravenous, 2 mg/kg, patients | 11.9 µM·h
CO[C@@H]1[C@H](OC(=O)N2CC(CCN3CCOCC3)C2)CC[C@]2(CO2)[C@H]1[C@@]1(C)O[C@@H]1CC=C(C)C | human | subcutaneous, 4.8 mg, single dose, healthy volunteers | 0.0216 µg·h/mL
C[C@@H](Nc1cc(F)cc(F)c1)c1cc(C(=O)N(C)C)cc2c(=O)cc(N3CCOCC3)oc12 | human | oral, 60 mg, single dose, patients | 1.24 µg·h/mL
